The target of data set [1] is T1, Acetylcholinesterase (Homo sapiens, UniProt P22303). Kind of data set: Inhibition of recombinant human AChE expressed in HEK293 cells by Ellman's method. The class given is cell-based. A general note: In Ellman's method for cholinesterases, released thiocholine reacts with DTNB.
The target in data set [2] is T2, Glutamate NMDA receptor; GRIN1/GRIN2A (Homo sapiens, UniProt Q05586+Q12879). Nature of the data set: Inhibition of human GluN1-1a/NR2A receptor expressed in transgenic mouse fibroblast cells assessed as inhibition of L-glutamate-induced excitotoxicity at 50 uM by measuring LDH activity by cell based assay. In outline: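 Mouse fibroblasts stably expressing human GluN1-1a/2A or GluN1-1a/2B receptors were exposed to 10 μM L-glutamate plus glycine with test agent. Excitotoxicity was read as LDH activity in the medium. Agonists alone defined 100%; agonists plus 100 μM ketamine defined 0%. Percent inhibition at the single test concentration came from at least three independent experiments.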

The subject of data set [3] is Glutamate NMDA receptor GRIN1/GRIN2B (Homo sapiens). Nature of the data set: Inhibition of human GluN1-1a/NR2B receptor expressed in transgenic mouse fibroblast cells assessed as inhibition of L-glutamate-induced excitotoxicity at 20 uM by measuring LDH activity by cell based assay.
The nature of data set [4]: Solubility of the compound at >= 50 uM. The data set is classed as physicochemical.
A further data set deals with Cholinesterase (Equus caballus, UniProt P81908). Nature of the data set: Inhibition of recombinant equine BChE by Ellman's method.
The target of data set [5] is Glutamate NMDA receptor; GRIN1/GRIN2B (Homo sapiens, UniProt Q05586+Q13224). Nature of the data set: Inhibition of human GluN1-1a/NR2B receptor expressed in transgenic mouse fibroblast cells assessed as inhibition of L-glutamate-induced excitotoxicity by measuring LDH activity by cell based assay. In outline:
(§1)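 Stably transfected mouse fibroblasts expressing human GluN1-1a/2A or GluN1-1a/2B receptors; excitotoxicity induced with 10 μM L-glutamate plus 10 μM glycine and quantified as LDH activity in medium. Agonists without antagonist defined 100%; agonists plus 100 μM ketamine defined 0%. IC50 ± SD from at least three independent experiments.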

Data set [6] addresses T2, Glutamate NMDA receptor; GRIN1/GRIN2A. Nature of the data set: Inhibition of human GluN1-1a/NR2A receptor expressed in transgenic mouse fibroblast cells assessed as inhibition of L-glutamate-induced excitotoxicity by measuring LDH activity by cell based assay. In a few lines:
as §1

Data set [7] deals with T1, Acetylcholinesterase. Nature of the data set: Inhibition of recombinant human AChE expressed in HEK293 cells at 50 uM by Ellman's method relative to control. The data set is classed as cell-based.
The nature of data set [8]: Solubility of the compound in buffer at > 20 uM. The data set is classed as physicochemical.
The target in data set [9] is Cholinesterase (Equus caballus) (UniProt P81908). Nature of the data set: Inhibition of recombinant equine BChE at 20 uM by Ellman's method relative to control. In outline: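 Ellman assay with equine BChE as enzyme, compound at single concentration as listed; percent inhibition relative to control, measured in triplicate.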
Data set [10] concerns the target T1, Acetylcholinesterase. Nature of the data set: Inhibition of recombinant human AChE expressed in HEK293 cells at 20 uM by Ellman's method relative to control. The data set is classed as cell-based.
Data set [11] in a line: Selectivity ratio of IC50 for recombinant human AChE to IC50 for equine BuChE.

SMILES strings stand for the structures. Where only a bound is given, the exact number is not on record here.

Glutamate NMDA receptor; GRIN1/GRIN2B, sequence (Q13224 whole entry, looked up, other chains not shown): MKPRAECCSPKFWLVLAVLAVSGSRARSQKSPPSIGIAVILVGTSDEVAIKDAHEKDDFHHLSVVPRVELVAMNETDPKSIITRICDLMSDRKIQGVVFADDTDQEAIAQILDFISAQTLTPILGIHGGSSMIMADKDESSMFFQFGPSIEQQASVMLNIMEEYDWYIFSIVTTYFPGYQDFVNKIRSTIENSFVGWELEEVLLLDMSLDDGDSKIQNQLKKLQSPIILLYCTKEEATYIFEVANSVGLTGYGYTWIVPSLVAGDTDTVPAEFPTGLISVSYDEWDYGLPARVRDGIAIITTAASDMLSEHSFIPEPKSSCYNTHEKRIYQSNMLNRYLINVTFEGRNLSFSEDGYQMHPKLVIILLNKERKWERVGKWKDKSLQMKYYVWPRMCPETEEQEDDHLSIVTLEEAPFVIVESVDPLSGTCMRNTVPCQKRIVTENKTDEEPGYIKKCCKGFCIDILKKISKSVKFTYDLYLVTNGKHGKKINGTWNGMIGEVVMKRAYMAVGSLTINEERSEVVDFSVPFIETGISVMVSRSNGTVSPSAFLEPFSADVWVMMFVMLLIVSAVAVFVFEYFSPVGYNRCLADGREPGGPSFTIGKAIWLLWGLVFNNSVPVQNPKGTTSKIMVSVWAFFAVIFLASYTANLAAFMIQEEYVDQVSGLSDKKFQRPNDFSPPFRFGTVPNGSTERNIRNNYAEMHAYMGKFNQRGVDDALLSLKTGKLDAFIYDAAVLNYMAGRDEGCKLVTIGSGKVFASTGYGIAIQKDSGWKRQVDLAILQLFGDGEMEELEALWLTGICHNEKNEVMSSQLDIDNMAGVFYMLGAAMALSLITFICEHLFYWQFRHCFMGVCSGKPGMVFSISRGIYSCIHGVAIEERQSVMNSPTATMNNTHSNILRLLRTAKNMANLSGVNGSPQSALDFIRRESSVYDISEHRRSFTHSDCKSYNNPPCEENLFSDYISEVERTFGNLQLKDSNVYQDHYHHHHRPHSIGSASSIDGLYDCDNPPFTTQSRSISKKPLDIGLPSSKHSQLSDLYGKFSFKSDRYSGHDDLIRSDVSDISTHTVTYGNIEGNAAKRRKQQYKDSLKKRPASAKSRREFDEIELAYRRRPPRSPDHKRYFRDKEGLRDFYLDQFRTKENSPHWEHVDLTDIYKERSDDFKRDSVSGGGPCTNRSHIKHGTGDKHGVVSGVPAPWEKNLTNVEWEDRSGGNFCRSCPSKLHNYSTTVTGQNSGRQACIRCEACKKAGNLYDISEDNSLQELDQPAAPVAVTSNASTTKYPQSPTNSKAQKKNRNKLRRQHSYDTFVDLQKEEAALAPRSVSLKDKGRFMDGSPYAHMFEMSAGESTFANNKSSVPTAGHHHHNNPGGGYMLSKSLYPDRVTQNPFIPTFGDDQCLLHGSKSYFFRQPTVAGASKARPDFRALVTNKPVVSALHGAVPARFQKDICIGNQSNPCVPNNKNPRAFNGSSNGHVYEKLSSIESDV
T1 sequence (P22303 whole entry): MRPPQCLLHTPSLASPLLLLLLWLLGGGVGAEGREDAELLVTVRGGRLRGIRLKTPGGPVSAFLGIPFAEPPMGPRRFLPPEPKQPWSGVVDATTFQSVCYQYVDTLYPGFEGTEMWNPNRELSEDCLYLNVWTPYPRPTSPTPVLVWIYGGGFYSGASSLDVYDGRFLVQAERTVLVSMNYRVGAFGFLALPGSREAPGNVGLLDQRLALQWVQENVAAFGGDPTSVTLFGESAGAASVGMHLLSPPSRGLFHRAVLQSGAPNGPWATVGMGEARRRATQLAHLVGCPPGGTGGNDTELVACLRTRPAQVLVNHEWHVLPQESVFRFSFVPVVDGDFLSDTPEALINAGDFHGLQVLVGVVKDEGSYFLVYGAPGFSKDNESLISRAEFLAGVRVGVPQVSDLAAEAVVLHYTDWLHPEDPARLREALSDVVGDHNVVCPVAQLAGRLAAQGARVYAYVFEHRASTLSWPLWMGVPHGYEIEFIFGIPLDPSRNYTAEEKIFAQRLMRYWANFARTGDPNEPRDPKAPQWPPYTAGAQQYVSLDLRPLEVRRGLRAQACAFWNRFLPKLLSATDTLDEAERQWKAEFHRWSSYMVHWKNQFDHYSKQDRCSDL
Cholinesterase, sequence (P81908 whole entry): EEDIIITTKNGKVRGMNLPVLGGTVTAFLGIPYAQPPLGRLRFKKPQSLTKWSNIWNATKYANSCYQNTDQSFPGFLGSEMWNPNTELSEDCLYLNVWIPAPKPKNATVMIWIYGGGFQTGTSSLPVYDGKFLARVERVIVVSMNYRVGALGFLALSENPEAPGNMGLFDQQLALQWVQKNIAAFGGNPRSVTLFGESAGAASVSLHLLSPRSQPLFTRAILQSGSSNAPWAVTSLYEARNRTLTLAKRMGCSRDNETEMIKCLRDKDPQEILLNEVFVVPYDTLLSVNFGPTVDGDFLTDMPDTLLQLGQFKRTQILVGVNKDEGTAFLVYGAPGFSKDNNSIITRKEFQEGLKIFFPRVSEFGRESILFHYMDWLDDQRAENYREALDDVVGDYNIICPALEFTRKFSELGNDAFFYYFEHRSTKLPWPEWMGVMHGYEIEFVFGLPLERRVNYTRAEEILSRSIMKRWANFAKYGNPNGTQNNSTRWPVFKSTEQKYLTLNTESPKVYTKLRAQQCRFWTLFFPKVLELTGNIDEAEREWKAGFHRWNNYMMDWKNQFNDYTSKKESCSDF
Cholinesterase (Equus caballus), sequence (P81908 whole entry): as above

As to `C[n+]1ccc2c(c1)c1ccccc1n2CCCCCCCCCn1c2ccccc2c2c[n+](C)ccc21`, the IC50 (in general, the point on the concentration scale where inhibition reaches its midpoint) on Acetylcholinesterase [1] is 0.00033 µM.

As for `CN1CCc2c(c3ccccc3n2CCCCCCCCCn2c3c(c4ccccc42)CN(C)CC3)C1`, the inhibition in [2] and in data set [3] was less than 50% throughout.

Consider `c1ccc(CN2CCc3[nH]c4ccccc4c3C2)cc1`, for which the inhibition in data set [2] and in [3] was less than 50% each time. For the same molecule, the IC50 on Acetylcholinesterase [1] was 20.4 µM; on Cholinesterase, 6.5 µM. In data set [4], the solubility entry is reported as “Insoluble”.

On to `Cc1ccc2c(c1)c1cnccc1n2CCC(=O)N1c2ccccc2Sc2ccccc21`, for which the IC50 was found to be 0.51 µM on Acetylcholinesterase [1], 1.5 µM in data set [5], 0.016 µM at Cholinesterase and 1.3 µM in data set [6].

For the molecule `Fc1ccc2[nH]c3ccncc3c2c1`, the inhibition in [2] and in [3] was less than 50% each time. The IC50 was found to be 11.4 µM at Acetylcholinesterase [1] and 0.55 µM at Cholinesterase. Further, in data set [4], the solubility entry is listed as “Insoluble”.

Take `COc1ccc2[nH]c3c(c2c1)CN(Cc1ccccc1)CC3`: the inhibition in data set [2] and in [3] was less than 50% throughout. For the same molecule, the IC50 on Acetylcholinesterase [1] amounted to 52.7 µM; on Cholinesterase, 6.3 µM. Also, the solubility entry in [4] is “Insoluble”.

`O=C(CCn1c2ccccc2c2cnccc21)N1c2ccccc2Sc2ccccc21`: the IC50 on Acetylcholinesterase [1] came out at 2.3 µM; in data set [5] it was 3 µM; on Cholinesterase it was 0.008 µM; in data set [6] it was 4.2 µM.

On to `Cc1ccc2[nH]c3c(c2c1)CN(Cc1ccccc1)CC3`, for which the inhibition in data set [2] and in data set [3] was less than 50% in each case. In addition, the IC50 on Acetylcholinesterase [1] turned out to be 35.1 µM; at Cholinesterase, 1.4 µM. The solubility result in data set [4] is listed as “Insoluble”.

Consider `CN1CCc2[nH]c3ccccc3c2C1`, for which the inhibition (in [2]; on Acetylcholinesterase [7]; in data set [3]) was less than 50% each time. Further, the solubility entry in [4] is given as “Insoluble”. For the same molecule, at Cholinesterase, the IC50 stood at 6.5 µM.

Turning to `[Br-].c1ccc(C[n+]2ccc3[nH]c4ccccc4c3c2)cc1`, the inhibition in [2] and in data set [3] was less than 50% throughout. Moreover, the results for the IC50 at Acetylcholinesterase [1] and on Cholinesterase were 8.6 µM and 1.9 µM, respectively. The solubility entry in data set [4] was “Insoluble”.

In the case of `c1ccc2c(c1)[nH]c1ccncc12`, the inhibition (as a rule, the share of the control response that was lost under treatment) in data set [2] was less than 50%. Besides, the IC50 came to 21.4 µM on Acetylcholinesterase [1] and 1.2 µM on Cholinesterase. The solubility result in data set [4] is listed as “Insoluble”.

Turning to `C[n+]1ccc2c(c1)c1cc(F)ccc1n2CCC(=O)N1c2ccccc2Sc2ccccc21`, the IC50 on Acetylcholinesterase [1] was 2.6 µM; in [5], 2.1 µM; at Cholinesterase, 0.032 µM; in [6], 3 µM.

With `CN1CCc2c(c3ccccc3n2CCC(=O)N2c3ccccc3Sc3ccccc32)C1`, the inhibition in data set [2] and in [3] was less than 50% each time. The results for the IC50 on Acetylcholinesterase [1] and at Cholinesterase were 7.8 µM and 0.17 µM, respectively. Further, the solubility entry in data set [4] was “Insoluble”.

`Fc1ccc2[nH]c3c(c2c1)CN(Cc1ccccc1)CC3`: the inhibition in data set [2] and in data set [3] was less than 50% each time. In addition, the IC50 on Acetylcholinesterase [1] was 17.6 µM; on Cholinesterase, 2.1 µM. For the same molecule, the solubility entry in data set [4] and in data set [8] was “Insoluble” in each case.

Consider `Cc1ccc2c(c1)c1c[n+](C)ccc1n2CCC(=O)N1c2ccccc2Sc2ccccc21`, for which the IC50 amounted to 1.1 µM on Acetylcholinesterase [1], 0.5 µM in data set [5], 0.032 µM on Cholinesterase and 0.9 µM in [6].

In the case of `Cc1ccc2[nH]c3ccncc3c2c1`, the inhibition in data set [2] and in [3] was less than 50% in each case. For the same molecule, the IC50 on Acetylcholinesterase [1] was 35.4 µM; on Cholinesterase it was 1.4 µM. In addition, in data set [4], the solubility result is on record as “Insoluble”.

For `COc1ccc2c(c1)c1cnccc1n2CCC(=O)N1c2ccccc2Sc2ccccc21`, the IC50 is 0.54 µM on Acetylcholinesterase [1], 0.6 µM in data set [5], 0.037 µM on Cholinesterase and 0.8 µM in data set [6].

Consider `c1ccc2c(c1)c1cnccc1n2CCCCCCCCCn1c2ccccc2c2cnccc21`, for which the inhibition in data set [2] and in [3] was less than 50% each time. In addition, at Acetylcholinesterase [1], the IC50 worked out at 0.08 µM.

As to `COc1cc2c(cc1OC)C(=O)C(CC1CCN(Cc3ccccc3)CC1)C2` (stereo not drawn), the inhibition in [2] is less than 50%.

On to `Cc1ccc2[nH]c3cc[n+](C)cc3c2c1.[I-]`, for which the inhibition in data set [2] and in data set [3] was less than 50% throughout. In addition, the IC50 at Acetylcholinesterase [1] is 9.1 µM; on Cholinesterase, 5.5 µM. Moreover, the solubility entry in data set [4] is “Insoluble”.

In the case of `c1ccc2c(c1)Nc1ccccc1S2` [PHENOTHIAZINE], the inhibition in [2] is less than 50%; in [9], less than 50%; on Acetylcholinesterase [10], less than 30%. In data set [8], the solubility entry is given as “Insoluble”.

For `C[n+]1ccc2c(c1)c1ccccc1n2CCC(=O)N1c2ccccc2Sc2ccccc21`, the IC50 at Acetylcholinesterase [1] was determined as 2.2 µM; in data set [5], 1.4 µM; on Cholinesterase, 0.041 µM; in data set [6], 2.4 µM.

Regarding `COc1ccc2[nH]c3cc[n+](C)cc3c2c1.[I-]`, the inhibition in data set [2] and in data set [3] was less than 50% each time. For the same molecule, the IC50 amounted to 14.7 µM on Acetylcholinesterase [1] and 9.8 µM on Cholinesterase. In data set [4], the solubility entry is reported as “Insoluble”.

Turning to `O=C(CCn1c2ccccc2c2c[n+](Cc3ccccc3)ccc21)N1c2ccccc2Sc2ccccc21`, the IC50 at Acetylcholinesterase [1] came to 2.2 µM; in [5] it was 0.9 µM; at Cholinesterase, 0.011 µM; in data set [6], 1 µM.

In the case of `C[n+]1ccc2[nH]c3ccc(F)cc3c2c1.[I-]`, the inhibition in [2] and in [3] was less than 50% each time. The values for the IC50 on Acetylcholinesterase [1] and on Cholinesterase were 1.9 µM and 2.7 µM, respectively. In addition, in data set [4], the solubility entry is given as “Insoluble”.

`O=C(CCn1c2ccncc2c2cc(F)ccc21)N1c2ccccc2Sc2ccccc21`: the IC50 at Acetylcholinesterase [1] worked out at 6.2 µM; in [5], 2.7 µM; on Cholinesterase it was 0.008 µM; in data set [6], 1.7 µM. Also, the Ratio IC50 in [11] was 775.

Consider `Cn1ccc2nc3ccccc3c-2c1.I`, for which the inhibition in data set [2] and in [3] was less than 50% in each case. In addition, the IC50 came out at 8.7 µM on Acetylcholinesterase [1] and 0.89 µM on Cholinesterase. Besides, in [4], the solubility result was “Insoluble”.

As to `COc1ccc2[nH]c3ccncc3c2c1`, the inhibition in [2] and in data set [3] was less than 50% throughout. For the same molecule, the IC50 came to 49.6 µM on Acetylcholinesterase [1] and 12.6 µM on Cholinesterase. Further, in data set [4], the solubility result was “Insoluble”.

As to `COc1ccc2c(c1)c1c[n+](C)ccc1n2CCC(=O)N1c2ccccc2Sc2ccccc21`, the IC50 on Acetylcholinesterase [1] is 5.3 µM; in data set [5] it was 0.2 µM; at Cholinesterase, 0.041 µM; in [6], 0.4 µM.

Source of the values: ChEMBL document CHEMBL4823302, “Evaluation of γ-carboline-phenothiazine conjugates as simultaneous NMDA receptor blockers and cholinesterase inhibitors” (Bioorg Med Chem, 2021).
